ChEMBL document CHEMBL4689842, “EUbOPEN Chemogenomics Library wave 1” (2021)

System: HEK-293T
Assay: Multiplex assay against HEK293T;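 for Population Tubulin-Different-Phenotype (%): share of the cells with healthy nuclei that show this phenotype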
Type: toxicity, cell-based
Conditions: human
Method in brief: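 With compound added, live cells were imaged on a CQ1 microscope at 37°C and 5% CO2; staining with Hoechst33342, BioTracker Green Microtubule Cytoskeleton Dye, MitoTracker Red and Annexin V Alexa Fluor 680 had been done at seeding. The CellPathfinder machine-learning gating scheme split cells into Hoechst high-intensity objects or normal cells, normal cells into healthy, pyknosed or fragmented nuclei, and pyknosed cells into mitotic or apoptotic. The tubulin, mitochondrial-mass and membrane-permeability phenotypes are per cents of healthy-nucleus cells.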

[1] = 12 h, 1 µM, compound concentration 1 uM, replicate 1
[2] = 12 h, 1 µM, compound concentration 1 uM, replicate 2
[3] = 12 h, 10 µM, compound concentration 10 uM, replicate 1
[4] = 12 h, 10 µM, compound concentration 10 uM, replicate 2
[5] = 24 h, 1 µM, compound concentration 1 uM, replicate 1
[6] = 24 h, 1 µM, compound concentration 1 uM, replicate 2
[7] = 24 h, 10 µM, compound concentration 10 uM, replicate 1
[8] = 24 h, 10 µM, compound concentration 10 uM, replicate 2
[9] = 48 h, 1 µM, compound concentration 1 uM, replicate 1
[10] = 48 h, 1 µM, compound concentration 1 uM, replicate 2
[11] = 48 h, 10 µM, compound concentration 10 uM, replicate 1
[12] = 48 h, 10 µM, compound concentration 10 uM, replicate 2

C=CC(=O)Nc1cccc(C(=O)Nc2ccc(Nc3cc(-c4[nH]c(SC)nc4C)ccn3)cc2)c1
Population Apoptotic (%) [1]: 48% | Population Fragmented Nuclei (%) [1]: 16% | Population Healthy Nuclei (%) [1]: 29% | Population Hoechst High Intensity Objects (%) [1]: 14% | Population Membrane Permeable-Phenotype (%) [1]: 4% | Population Mitochondria Different-Phenotype (%) [1]: 80% | Population Mitotic Cells (%) [1]: 51% | Population Normal (%) [1]: 85% | Population Pyknosed Nuclei (%) [1]: 54% | Population Tubulin-Different-Phenotype (%) [1]: 54% | Total Cell Count [1]: 327 | Population Apoptotic (%) [2]: 5% | Population Fragmented Nuclei (%) [2]: 7% | Population Healthy Nuclei (%) [2]: 45% | Population Hoechst High Intensity Objects (%) [2]: 5% | Population Membrane Permeable-Phenotype (%) [2]: 2% | Population Mitochondria Different-Phenotype (%) [2]: 24% | Population Mitotic Cells (%) [2]: 94% | Population Normal (%) [2]: 94% | Population Pyknosed Nuclei (%) [2]: 47% | Population Tubulin-Different-Phenotype (%) [2]: 17% | Total Cell Count [2]: 190 | Population Apoptotic (%) [3]: 48% | Population Fragmented Nuclei (%) [3]: 18% | Population Healthy Nuclei (%) [3]: 30% | Population Hoechst High Intensity Objects (%) [3]: 14% | Population Membrane Permeable-Phenotype (%) [3]: 20% | Population Mitochondria Different-Phenotype (%) [3]: 83% | Population Mitotic Cells (%) [3]: 51% | Population Normal (%) [3]: 85% | Population Pyknosed Nuclei (%) [3]: 51% | Population Tubulin-Different-Phenotype (%) [3]: 70% | Total Cell Count [3]: 210 | Population Apoptotic (%) [4]: 29% | Population Fragmented Nuclei (%) [4]: 4% | Population Healthy Nuclei (%) [4]: 29% | Population Hoechst High Intensity Objects (%) [4]: 6% | Population Membrane Permeable-Phenotype (%) [4]: 19% | Population Mitochondria Different-Phenotype (%) [4]: 34% | Population Mitotic Cells (%) [4]: 70% | Population Normal (%) [4]: 93% | Population Pyknosed Nuclei (%) [4]: 65% | Population Tubulin-Different-Phenotype (%) [4]: 82% | Total Cell Count [4]: 240 | Population Apoptotic (%) [5]: 48% | Population Fragmented Nuclei (%) [5]: 15% | Population Healthy Nuclei (%) [5]: 35% | Population Hoechst High Intensity Objects (%) [5]: 17% | Population Membrane Permeable-Phenotype (%) [5]: 3% | Population Mitochondria Different-Phenotype (%) [5]: 58% | Population Mitotic Cells (%) [5]: 51% | Population Normal (%) [5]: 82% | Population Pyknosed Nuclei (%) [5]: 49% | Population Tubulin-Different-Phenotype (%) [5]: 48% | Total Cell Count [5]: 365 | Population Apoptotic (%) [6]: 13% | Population Fragmented Nuclei (%) [6]: 5% | Population Healthy Nuclei (%) [6]: 64% | Population Hoechst High Intensity Objects (%) [6]: 1% | Population Membrane Permeable-Phenotype (%) [6]: 10% | Population Mitochondria Different-Phenotype (%) [6]: 16% | Population Mitotic Cells (%) [6]: 86% | Population Normal (%) [6]: 98% | Population Pyknosed Nuclei (%) [6]: 30% | Population Tubulin-Different-Phenotype (%) [6]: 34% | Total Cell Count [6]: 227 | Population Apoptotic (%) [7]: 48% | Population Fragmented Nuclei (%) [7]: 20% | Population Healthy Nuclei (%) [7]: 40% | Population Hoechst High Intensity Objects (%) [7]: 18% | Population Membrane Permeable-Phenotype (%) [7]: 5% | Population Mitochondria Different-Phenotype (%) [7]: 80% | Population Mitotic Cells (%) [7]: 52% | Population Normal (%) [7]: 81% | Population Pyknosed Nuclei (%) [7]: 39% | Population Tubulin-Different-Phenotype (%) [7]: 72% | Total Cell Count [7]: 233 | Population Apoptotic (%) [8]: 31% | Population Fragmented Nuclei (%) [8]: 5% | Population Healthy Nuclei (%) [8]: 51% | Population Hoechst High Intensity Objects (%) [8]: 5% | Population Membrane Permeable-Phenotype (%) [8]: 19% | Population Mitochondria Different-Phenotype (%) [8]: 34% | Population Mitotic Cells (%) [8]: 68% | Population Normal (%) [8]: 94% | Population Pyknosed Nuclei (%) [8]: 43% | Population Tubulin-Different-Phenotype (%) [8]: 81% | Total Cell Count [8]: 284 | Population Apoptotic (%) [9]: 38% | Population Fragmented Nuclei (%) [9]: 17% | Population Healthy Nuclei (%) [9]: 36% | Population Hoechst High Intensity Objects (%) [9]: 16% | Population Membrane Permeable-Phenotype (%) [9]: 6% | Population Mitochondria Different-Phenotype (%) [9]: 34% | Population Mitotic Cells (%) [9]: 61% | Population Normal (%) [9]: 83% | Population Pyknosed Nuclei (%) [9]: 45% | Population Tubulin-Different-Phenotype (%) [9]: 38% | Total Cell Count [9]: 393 | Population Apoptotic (%) [10]: 12% | Population Fragmented Nuclei (%) [10]: 7% | Population Healthy Nuclei (%) [10]: 78% | Population Hoechst High Intensity Objects (%) [10]: 2% | Population Membrane Permeable-Phenotype (%) [10]: 10% | Population Mitochondria Different-Phenotype (%) [10]: 8% | Population Mitotic Cells (%) [10]: 87% | Population Normal (%) [10]: 97% | Population Pyknosed Nuclei (%) [10]: 13% | Population Tubulin-Different-Phenotype (%) [10]: 26% | Total Cell Count [10]: 435 | Population Apoptotic (%) [11]: 52% | Population Fragmented Nuclei (%) [11]: 15% | Population Healthy Nuclei (%) [11]: 43% | Population Hoechst High Intensity Objects (%) [11]: 14% | Population Membrane Permeable-Phenotype (%) [11]: 4% | Population Mitochondria Different-Phenotype (%) [11]: 54% | Population Mitotic Cells (%) [11]: 47% | Population Normal (%) [11]: 85% | Population Pyknosed Nuclei (%) [11]: 40% | Population Tubulin-Different-Phenotype (%) [11]: 69% | Total Cell Count [11]: 271 | Population Apoptotic (%) [12]: 25% | Population Fragmented Nuclei (%) [12]: 8% | Population Healthy Nuclei (%) [12]: 75% | Population Hoechst High Intensity Objects (%) [12]: 3% | Population Membrane Permeable-Phenotype (%) [12]: 19% | Population Mitochondria Different-Phenotype (%) [12]: 14% | Population Mitotic Cells (%) [12]: 74% | Population Normal (%) [12]: 96% | Population Pyknosed Nuclei (%) [12]: 15% | Population Tubulin-Different-Phenotype (%) [12]: 64% | Total Cell Count [12]: 503
